Active and inactive are the calls of the source. No cut-off for these calls is given here.
Key:
[1] = tested on: Radical scavenging activity; assay: Antioxidant activity assessed as DPPH free radical scavenging activity incubated for 30 mins; assay type: functional
Procedure, shortened: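 Blois method, modified: 0.1 ml sample in ethanol (2.5–20 mg/mL) mixed with 4 ml 1.5 × 10^-5 M DPPH, kept dark at room temperature 30 min; absorbance at 520 nm used to calculate % radical scavenging.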

RAW264.7 [2] = assay: Antiinflammatory activity in mouse RAW264.7 cells assessed as inhibition of LPS-induced nitric oxide production pre-treated for 30 mins before LPS stimulation measured 24 hrs post LPS challenge by Griess assay; assay type: functional, cell-based
Procedure, shortened: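 LPS 200 ng/mL for 24 h after 30 min pretreatment at various concentrations; cells seeded 5 × 10^5/well overnight at 37 °C in DMEM/10% FBS. Nitrite in medium read with Griess reagent (1% sulfanilamide, 0.1% N-1-naphthylenediamine dihydrochloride, 2.5% phosphoric acid), 10 min, absorbance 570 nm, quantified against sodium nitrite standard curve.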

RAW264.7 [3] = assay: Cytotoxicity against mouse RAW264.7 cells assessed as change in cell viability at 25 ug/mL incubated for 24 hrs by MTT assay; assay type: cell-based; conditions: raw264.7, 24 h
Procedure, shortened: (§1)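 RAW264.7 (passage ≤20, DMEM/10% FBS) seeded 5 × 10^4 cells/well, exposed to compound 24 h; MTT (5 mg/ml stock) added 4 h, formazan dissolved in 0.04 N HCl/isopropyl alcohol, OD read at 570 and 630 nm.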

RAW264.7 [4] = assay: Cytotoxicity against mouse RAW264.7 cells assessed as change in cell viability at 50 ug/mL incubated for 24 hrs by MTT assay; assay type: cell-based; conditions: raw264.7, 24 h; procedure, shortened: as §1
RAW264.7 [5] = assay: Inhibition of iNOS mRNA expression in mouse RAW264.7 cells pre-treated for 30 mins before LPS stimulation measured 24 hrs post LPS challenge by RT-PCR; assay type: functional, cell-based
Procedure, shortened: (§2)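 Cells pretreated with compound 30 min, then LPS 200 ng/mL for 24 h; total RNA extracted with TRIzol, quality checked by 260/280 absorbance; iNOS and COX-2 mRNA assessed by RT-PCR with gene-specific primers.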

RAW264.7 [6] = assay: Cytotoxicity against mouse RAW264.7 cells assessed as change in cell viability at 12 ug/mL incubated for 24 hrs by MTT assay; assay type: cell-based; conditions: raw264.7, 24 h; procedure, shortened: as §1
RAW264.7 [7] = assay: Cytotoxicity against mouse RAW264.7 cells assessed as change in cell viability at 6 ug/mL incubated for 24 hrs by MTT assay; assay type: cell-based; conditions: raw264.7, 24 h; procedure, shortened: as §1
RAW264.7 [8] = assay: Inhibition of COX2 mRNA expression in mouse RAW264.7 cells at 50 ug/mL pre-treated for 30 mins before LPS stimulation measured 24 hrs post LPS challenge by RT-PCR; assay type: functional, cell-based; procedure, shortened: as §2
[9] = Solubility in DMSO; assay type: physicochemical

IC50 [1] [µM]	Compound	other results
5.22	COc1ccc(/C=N/c2c(C)n(C)n(-c3ccccc3)c2=O)cc1C	
0.93	Cc1c(/N=C/c2ccc(O)c(O)c2)c(=O)n(-c2ccccc2)n1C	Activity (RAW264.7 [2]): Dose-dependent effect; Activity (RAW264.7 [3]): Non-toxic; Activity (RAW264.7 [4]): Non-toxic; inhibition (RAW264.7 [5]): Dose-dependent effect; Activity (RAW264.7 [6]): Non-toxic; Activity (RAW264.7 [7]): Non-toxic; inhibition (RAW264.7 [8]): Active
1.66	COc1cc(/C=N/c2c(C)n(C)n(-c3ccccc3)c2=O)cc(OC)c1O	
0.44	Cc1c(/N=C/c2c(O)cc(O)cc2O)c(=O)n(-c2ccccc2)n1C	solubility [9]: Insoluble
2.5	Cc1c(/N=C/c2ccc(O)cc2O)c(=O)n(-c2ccccc2)n1C	
18.8	Cc1c(/N=C/c2ccc(O)cc2)c(=O)n(-c2ccccc2)n1C	

The next lines start with the compound.

Compound	IC50 [1] [µM]	other results
Cc1c(/N=C/c2ccccc2C=O)c(=O)n(-c2ccccc2)n1C	34.5	
COc1ccc(/C=N/c2c(C)n(C)n(-c3ccccc3)c2=O)cc1	15.3	
Cc1c(/N=C/c2ccccc2)c(=O)n(-c2ccccc2)n1C	31.3	
Cc1c(/N=C/c2ccccc2/C=N/c2c(C)n(C)n(-c3ccccc3)c2=O)c(=O)n(-c2ccccc2)n1C	3.14	
COc1ccc(/C=N/c2c(C)n(C)n(-c3ccccc3)c2=O)c(OC)c1	14.5	
COc1ccc(/C=N/c2c(C)n(C)n(-c3ccccc3)c2=O)cc1OC	7.27	
Cc1c(/N=C/c2ccc(Cl)cc2)c(=O)n(-c2ccccc2)n1C	31.7	
O=C1O[C@H]([C@@H](O)CO)C(O)=C1O [ASCORBIC ACID]	0.41	

— ChEMBL document CHEMBL2086279, “Synthesis of novel Schiff base analogues of 4-amino-1,5-dimethyl-2-phenylpyrazol-3-one and their evaluation for antioxidant and anti-inflammatory activity” (Bioorg Med Chem, 2012)
